This is an account of results in ChEMBL document CHEMBL1126800, “Preparation of substituted N-phenyl-4-aryl-2-pyrimidinamines as mediator release inhibitors” (J Med Chem, 1993).

In general, IC50 refers to the point on the concentration scale where inhibition reaches its midpoint. What is called LD50 is the dose expected to kill half of the subjects tested. The low end stands for a more toxic substance, the high end for a less toxic substance.

The species named for the first data set is Homo sapiens. Description: In vitro inhibition of histamine release from human basophils.
Details: not given
Format: functional, organism-based. An outline of the steps: (§1)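 Human basophils separated from leukocytes were incubated with test compound, then challenged with anti-IgE or antigen (Lichtenstein method). Histamine release was measured against controls and blanks. IC50 is the concentration lowering histamine release by 50%.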
In the case of `Nc1ccc(Nc2nccc(-c3ccncc3)n2)cc1` [listing 1 of 2 here], the IC50 stood at 2400 nM. In other words, the single-digit micromolar range. Same read-out and setting: with `c1ccc(Nc2nccc(-c3cccnc3)n2)cc1` the figure was 1300 nM; with `c1cc(Nc2nccc(-c3ccncc3)n2)cc(-n2ccnc2)c1`, 600 nM; with `c1ccc(-c2ccnc(Nc3cccc(-n4ccnc4)c3)n2)nc1` [listing 1 of 2 here], 200 nM.

Staying with this data set, now noted: Homo sapiens.
For `c1ccc(-c2ccnc(Nc3cccc(-n4ccnc4)c3)n2)nc1` [listing 2 of 2 here], the IC50 is 300 nM.

Regarding `CCN(CC)CCOc1ccc(Nc2nccc(-c3ccccn3)n2)cc1`, the IC50 is > 3000 nM. Take `CCN(CC)c1ccc(Nc2nccc(-c3ccc(C)o3)n2)cc1`: the IC50 worked out at 28000 nM. This lies in the double-digit micromolar range. Same read-out and setting: in the case of `Nc1cccc(Nc2nccc(-c3ccccn3)n2)c1` it was 300 nM; in that of `CC1CCN(c2cccc(Nc3nccc(-c4ccco4)n3)c2)CC1`, 5000 nM; in that of `CCOC(=O)c1ccc(Nc2nccc(-c3cccnc3)n2)cc1`, 12400 nM. Still for that read-out and setting: with `CCc1cccc(Nc2nccc(-c3ccncc3)n2)c1` the figure was 10600 nM.

Regarding `c1csc(-c2ccnc(Nc3ccc(-n4ccnc4)cc3)n2)c1`, the IC50 was 4300 nM. Take `Cc1cccc(Nc2nccc(-c3ccc(C)o3)n2)c1`: the half-inhibitory concentration (IC50) came out at 2000 nM.

On to `CCN(CC)CCCOc1ccc(Nc2nccc(-c3ccncc3)n2)cc1`, for which it took 1300 nM to reach half-maximal inhibition (IC50). `Clc1cccc(Nc2nccc(-c3cccnc3)n2)c1` had an IC50 of 1500 nM. On to `Oc1ccccc1Nc1nccc(-c2cccnc2)n1`, for which the half-inhibitory concentration (IC50) is 23500 nM. Against the preceding compound, the IC50 is about 16-fold higher. Still for that read-out and setting: in the case of `Cc1cccc(Nc2nccc(-c3ccc[nH]3)n2)c1` it was 8500 nM. On the same count and under the same terms, with `COc1ccc(Nc2nccc(-c3ccsc3)n2)cc1` the figure was 15600 nM; with `CCN(CC)c1ccc(Nc2nccc(-c3ccco3)n2)cc1`, 8700 nM. `CN(C)c1ccccc1Nc1nccc(-c2ccncc2)n1`: it took 36200 nM to reach half-maximal inhibition (IC50). Consider `CC(=O)N(C)c1ccc(Nc2nccc(-c3ccncc3)n2)cc1`, for which the IC50 worked out at 500 nM. On the same count and under the same terms, with `COc1cccc(Nc2nccc(-c3cc4ccccc4o3)n2)c1` the figure was 2800 nM; with `Cc1cc(C)cc(Nc2nccc(-c3ccco3)n2)c1`, 700 nM.

`Cc1ccccc1Nc1nccc(-c2ccncc2)n1` came in with an IC50 of 3900 nM.

Turning to `CCc1ccc(Nc2nccc(-c3ccncc3)n2)cc1`, half-maximal inhibition (IC50) was put at 7700 nM. This IC50 lies about 2-fold higher than the previous one.

In turn, `FC(F)(F)c1cc(Nc2nccc(-c3ccncc3)n2)ccc1-n1ccnc1` came in with an IC50 of 400 nM. Consider `CNc1ccc(Nc2nccc(-c3cccnc3)n2)cc1`, for which the IC50 is 2100 nM. This IC50 is about 5.2-fold higher than that of the compound before. The compound `COc1cccc(Nc2nccc(-c3ccncc3)n2)c1` had an IC50 of 400 nM. For the compound `CN(C)c1ccc(Nc2nccc(-c3ccncc3)n2)cc1`, the IC50 worked out at 3700 nM. `COc1ccc(N(C)c2nccc(-c3cccnc3)n2)cc1`: the IC50 is > 24000 nM.

In the case of `Cc1cccc(Nc2nccc(-c3cccnc3)n2)c1`, the IC50 was determined as 1500 nM. The same measure, in the same setting: with `CCN(CC)CCOc1ccc(Nc2nccc(-c3cccnc3)n2)cc1` the figure was 200 nM; with `CCN(CC)CCOc1cccc(Nc2nccc(-c3cccnc3)n2)c1`, 2900 nM; with `Nc1cccc(Nc2nccc(-c3ccncc3)n2)c1`, 1000 nM. Take `Nc1ccc(Nc2nccc(-c3ccncc3)n2)cc1` [listing 2 of 2 here]: the IC50 was determined as 2900 nM. Still for that read-out and setting: in the case of `CN(C)c1cccc(Nc2nccc(-c3ccncc3)n2)c1` it was 3700 nM. Take `Nc1ccc(Nc2nccc(-c3ccccn3)n2)cc1`: inhibition was half-maximal at 1500 nM (IC50). Compound `CN(C)CCOc1ccc(Nc2nccc(-c3cccnc3)n2)cc1` returned an IC50 of 700 nM. The same measure, in the same setting: with `CCN(CC)CCOc1ccc(Nc2nccc(-c3ccncc3)n2)cc1` the figure was 200 nM; with `Nc1cccc(Nc2nccc(-c3cccnc3)n2)c1`, 500 nM. `CC(=O)Nc1ccc(Nc2nccc(-c3cccnc3)n2)cc1` showed an IC50 of 3600 nM.

Turning to `COc1ccc(Nc2nccc(-c3ccncc3)n2)cc1`, the IC50 is 4200 nM. This IC50 and that of the compound before are within 1.5-fold of each other.

As to `COc1cccc(Nc2nccc(-c3ccsc3)n2)c1`, the IC50 is 1800 nM.

For `c1cc(Nc2nccc(-c3ccco3)n2)cc(OCCn2ccnc2)c1`, the IC50 is 200 nM. `NS(=O)(=O)c1cccc(Nc2nccc(-c3ccccn3)n2)c1` gave an IC50 of 500 nM. Compound `Cc1cc(-c2ccccn2)nc(Nc2ccccc2)n1` gave an IC50 of 26800 nM. Still for that read-out and setting: in the case of `COc1cccc(Nc2nccc(-c3sccc3C)n2)c1` it was > 24000 nM; in that of `Cc1cc(-c2ccc(C)s2)nc(Nc2ccccc2)n1`, 24800 nM; in that of `CC(C)(C)c1ccc(Nc2nccc(-c3cccnc3)n2)cc1`, 600 nM.

`Cc1cc(C)cc(Nc2nccc(-c3cccnc3)n2)c1` had an IC50 of 800 nM. The IC50 values of the last two compounds are within 1.5-fold of each other. As for `CCN(CC)CCOc1cccc(Nc2nccc(-c3ccccn3)n2)c1`, it took 1200 nM to reach half-maximal inhibition (IC50). This IC50 lies about 1.5-fold higher than the previous one. Still for that read-out and setting: in the case of `CC(=O)N(C)c1ccc(Nc2nccc(-c3cccnc3)n2)cc1` it was 900 nM; in that of `CCN(CC)c1ccc(Nc2nccc(-c3cc(C)oc3C)n2)cc1`, > 24000 nM. `Oc1ccc(Nc2nccc(-c3cccnc3)n2)cc1` came in with an IC50 of 5100 nM. In other words, the single-digit micromolar range. The same measure, in the same setting: in the case of `Fc1cccc(Nc2nccc(-c3ccncc3)n2)c1` it was 700 nM; in that of `Cc1cc(-c2ccnc(Nc3ccc(N(C)C)cc3)n2)c(C)o1`, 4900 nM; in that of `CCN(CC)CCSc1ccc(Nc2nccc(-c3ccncc3)n2)cc1`, 1000 nM. On the same count and under the same terms, with `CC(=O)Nc1cccc(Nc2nccc(-c3ccncc3)n2)c1` the figure was 2700 nM.

The species entered for another data set is Homo sapiens. Description: In vitro inhibition of histamine release from human basophils; H= Compound interfered with the histamine assay. In kind it is functional, organism-based.
Details: not given
An outline of the steps: as §1
Consider `CNc1ccc(Nc2nccc(-c3ccncc3)n2)cc1.Cl.Cl`, for which the IC50 entry is given as “Compound interfered with the histamine assay”.

The species named for another data set is Homo sapiens. The experiment in a line: Tested for in vitro cell leukotriene C4 release inhibition by radioimmunoassay. In kind it is functional, organism-based.
Details: not given
An outline of the steps: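 Basophils were incubated with compound and challenged. LTC4 release was measured by radioimmunoassay, with duplicate samples processed per the [3H] LTC4 RIA kit procedure. Histamine release was measured simultaneously on a second portion of the same cells. IC50 is from n = 5.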
As to `c1ccc(-c2ccnc(Nc3cccc(-n4ccnc4)c3)n2)nc1` [listing 2 of 2 here], the half-maximal inhibitory concentration (IC50) stood at 205 nM.

In the next data set the test system is Mus musculus. The experiment in a line: Tested for in vivo activity in mouse by passive cutaneous anaphylaxis (PCA) test. To be noted: read-out: ID50 (the source's name). Format: functional. An outline of the steps:
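Mouse passive cutaneous anaphylaxis test with oral dosing of compound. Read at times of […] after dosing. Value expressed as ID50 in mg/kg.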
As to `c1ccc(-c2ccnc(Nc3cccc(-n4ccnc4)c3)n2)nc1` [listing 2 of 2 here], the ED50 amounted to 50 mg/kg.

Tested on in the next data set: not listed separately
Description: Tested for toxic concentration in mice. To be noted: mouse, in vivo. In kind it is ADME, organism-based.
In turn, `c1ccc(-c2ccnc(Nc3cccc(-n4ccnc4)c3)n2)nc1` [listing 2 of 2 here] returned an LD50 of 800 mg/kg.
